Laboratory results as given in the EternaBench riboswitch data.

Test system: MS2 coat protein
Test: apparent Kd, MS2 coat protein; higher = weaker binding; RNA-MaP array; FMN 200 µM where present
In short: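 Stalled E. coli RNA polymerase produced the designs on Illumina sequencing-chip clusters. SNAP-549-labelled MS2 coat protein was added from 0.7 or 1.5 nM, doubling to 3 µM, without and then with constant ligand, in 100 mM Tris-HCl pH 7.5, 80 mM KCl, 4 mM MgCl2, BSA, DTT, yeast tRNA and Tween-20. The apparent Kd is the median of filtered per-cluster fits of green signal normalised to red-channel RNA signal and control-cluster median Fmax.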

[1] = designed as: ON switch for flavin mononucleotide, no ligand
[2] = ligand present: flavin mononucleotide, designed as: ON switch for flavin mononucleotide
[3] = designed as: OFF switch for flavin mononucleotide, no ligand
[4] = ligand present: flavin mononucleotide, designed as: OFF switch for flavin mononucleotide

Sequence: CGCGAACAUGAGGAUCACCCAUGUGAAAAACAUAGAGGAUAUGUCGCAUGCGUGUAAAAGACAGAAGGCUAUCGCG
- apparent Kd [1]: 76.7 nM
- apparent Kd [2]: 27.9 nM

Sequence: CGCUACACCCAGAAGGACAUGAGGAUCACCCAUGUAGGAUAUGGGAGACACAGUCCCAUGUAGAGAAACUACGCUAGUGUAGCG
- apparent Kd [1]: 200 nM
- apparent Kd [2]: 81.4 nM

Sequence: CGCUACAUGAGGAUCACCCAUGUACUAACUUGCACGUGAACGAGAAGGCCACAGCAACCCUGCGUGGAGGAUAUCGUGGUGCCA
- apparent Kd [1]: 8.49 nM
- apparent Kd [2]: 7.48 nM

Sequence: CGCUACGUUUCGUAGCAGCUAGGUGAGGAUAUUCAAUUUUUCACAUGAGGAUCACCCAUGUAUGUGAAGAAGGCGCCUAGAAAG
- apparent Kd [1]: 11.8 nM
- apparent Kd [2]: 5.64 nM

Sequence: CGCUCAAGAGAGAAGGAUUGAAUCAGAAGGCGUUACAUGAGGAUCACCCAUGUAUAGUAGUGUAACGAGGAUAUGAAAUGAGCG
- apparent Kd [3]: 133 nM
- apparent Kd [4]: 437 nM

Sequence: CGCUCAAUUACUUUGAAUAGAAUCAGAAGGCGUAACAUGAGGAUCACCCAUGUAUUGACGUGUAACGAGGAUAUGAAUUGAGCG
- apparent Kd [3]: 4.7 nM
- apparent Kd [4]: 4.57 nM

Sequence: CGCUCAAUUCAGAAGGAUAGAAUCAGAAGGCGUAACAUGAGGAUCACCCAUGUAUAGAAGUGUAACGAGGAUAUGAAUUGAGCG
- apparent Kd [3]: 11.5 nM
- apparent Kd [4]: 10.2 nM

Sequence: CGCUCAGAGAACGAUACGAAUAGACAUGAGGAUCACCCAUGUAGAAGGACAACGGAAUAAACGUUGUAGGAUAUACAUUUAGUG
- apparent Kd [3]: 34.3 nM
- apparent Kd [4]: 90.4 nM

Sequence: CGCUGGACUGAGAAGGCCAUGUGGGACGCGAACAGUGAUGUUAGGGCAUGGAGGAUAUCAGACAUGAGGAUCACCCAUGUAACC
- apparent Kd [1]: 392 nM
- apparent Kd [2]: 38 nM

Sequence: CGGAAAAGGUAGGAUAUGCUAGACGAAAGUCUAGCAGAAGGACCUACAUGAGGAUCACCCAUGUGUCCAAUCCG
- apparent Kd [3]: 56.3 nM
- apparent Kd [4]: 24.7 nM

Sequence: CGGCCGUAAGGAUAUACAUGAGGAUCACCCAUGUAUGGAAUAGCAUGAGGCGGCCCAGGUAGAAGGUAUGCCCG
- apparent Kd [3]: 20.8 nM
- apparent Kd [4]: 30.5 nM

Sequence: CGGCGCUGUCGAGAGGAUAUGCGGUGAUGGACAUGAGGAUCACCCAUGUUAGCGAUAGCAUCACGGUAGAAGGCUCCACAGCCGU
- apparent Kd [1]: 31.8 nM
- apparent Kd [2]: 13 nM

Sequence: CGGCUACCCAGUAUGGGUAUUUUUACAGAAGGCCAGGCACAUGAGGAUCACCCAUGUCAAGUUUUGGAGGAUAUGUUAGUGUCG
- apparent Kd [1]: 5.58 nM
- apparent Kd [2]: 4.25 nM

Sequence: CGGGAAGUCGUAGGAUAUGGUGAUGUACAUGAGGAUCACCCAUGUCCGUCUUCUCUCACAAGAUGCCAGAAGGACGACUUCCGG
- apparent Kd [1]: 766 nM
- apparent Kd [2]: 103 nM

Sequence: CGGGAGUCAGGAUAUACGAACAUGUCGCCAGAUGUCAAGGUACAUGAGGAUCACCCAUGUAGAAGGGAGGAGUU
- apparent Kd [3]: 91.9 nM
- apparent Kd [4]: 56.6 nM

Sequence: CGGGAGUCAGGAUAUACGAACAUGUCGCCAGAUGUCAUGGUACAUGAGGAUCACCCAUGUAGAAGGGAGGAGAU
- apparent Kd [3]: 139 nM
- apparent Kd [4]: 103 nM

Sequence: CGGGCGCGAGGAUAUACAUGAGGAUCACCCAUGUAACGGGUUUGAAUCGGGCUUGCGUGUAGAAGGUGUGUUUG
- apparent Kd [3]: 86 nM
- apparent Kd [4]: 73.8 nM

Sequence: CGGGCGCGAGUAGGAUAUGUAUAUUUGCCGGGUCCGUGAUCACAUGAGGAUCACCCAUGUGGUAAGCAGAAGGAUUCGGUCCGA
- apparent Kd [3]: 6.04 nM
- apparent Kd [4]: 7.8 nM

Sequence: CGGGUCUGAGGAUAUCCAUCUUCAUACAUGAGGAUCACCCAUGUUUACCCUUGGGUUCCUGGAGAAGGCAGUUUUC
- apparent Kd [3]: 166 nM
- apparent Kd [4]: 162 nM

Sequence: CGGUACUAGGGAGGAUAUGGGAAGAUACAUGAGGAUCACCCAUGUUUAAGAAUGCCGAGAGGCAACUAGAAGGCCCUAGUACCU
- apparent Kd [1]: 353 nM
- apparent Kd [2]: 20.7 nM

Sequence: CGGUGACGUGUAGGAUAUGGAGAUGGGUUUUGGCCAGAAGGACAUGAGGAUCACCCAUGUGGUAGAGGGUUGGCGGCUGCCCGU
- apparent Kd [3]: 16.7 nM
- apparent Kd [4]: 18.7 nM

Sequence: CGGUUCUGAGGAUAUCCACCCUCAUACAUGAGGAUCACCCAUGUUCACCCUUGGGUUCCCGGAGAAGGCAGUUUUC
- apparent Kd [3]: 233 nM
- apparent Kd [4]: 570 nM

Sequence: CGUAAGAUGCAGAAGGUGUUAGCUAGAGCUACGACAUGAGGAUCACCCAUGUACUAGAAACAGUACAAGGAUAUGCAUCUUACC
- apparent Kd [1]: 18.8 nM
- apparent Kd [2]: 6.58 nM

Sequence: CGUAGCUCCUGUUCGAAUCUCCGUGAGGAUAUCUUCAGACAUGAGGAUCACCCAUGUACAAAGGAAGAGAAGGCACGGUCCGAU
- apparent Kd [1]: 4.86 nM
- apparent Kd [2]: 4.33 nM

Sequence: CGUAGGAUCCAGAAGGCAUGAAACAUGAGGAUCACCCAUGUCAAAGACAUGAGGAUAUGGAUCCUACGAAAAGUGCGAAAGCAC
- apparent Kd [1]: 4.1 nM
- apparent Kd [2]: 3.15 nM

Sequence: CGUAGGAUCCAGAAGGCAUGAAACAUGAGGAUCACCCAUGUCAAAUACAUGAGGAUAUGGAUCCUACGAAAAGUGCGAAAGCAC
- apparent Kd [1]: 3.95 nM
- apparent Kd [2]: 3.84 nM

Sequence: CGUAGGAUCCAGAAGGCAUGUACAUGAGGAUCACCCAUGUCGAAAGACAUGAGGAUAUGGAUCCUACGAAAAGUGCGAAAGCAC
- apparent Kd [1]: 56.4 nM
- apparent Kd [2]: 6.15 nM

Sequence: CGUAGGCCUCUCAACAUGAGGAUCACCCAUGUACGUGAAACGUAGGAUAUCACACAACUAAUGUGUGAGAAGGGCGCGCCGGAG
- apparent Kd [1]: 126 nM
- apparent Kd [2]: 124 nM

Sequence: CGUAGUCCGUAGAAGGGUGACAUGAGGAUCACCCAUGUGCGAGCCGAGGGAGUCAGCGGCUCGCCACAGGAUAUACGGAGCACG
- apparent Kd [1]: 44.5 nM
- apparent Kd [2]: 52.9 nM

Sequence: CGUAGUUGGUAAGGAUAUCCUACACUAUUCUGACCCGUGCAAGCUACAUGAGGAUCACCCAUGUGGGAGAAGGUGCGUCAACGU
- apparent Kd [3]: 10.8 nM
- apparent Kd [4]: 10.9 nM

Sequence: CGUAUACAUGAGGAUCACCCAUGUAAGGAUAUGCUUUAUUAUUAUUAUUAUUAUUGUUGCAGAAGGUACAUUGC
- apparent Kd [3]: 19 nM
- apparent Kd [4]: 17.7 nM

Sequence: CGUCCACAUGAGGAUCACCCAUGUGAGGAUAUCGAUGUCCCAGGGCGGGUGCGGGACUCGAGAAGGCACUAGGU
- apparent Kd [3]: 32.7 nM
- apparent Kd [4]: 93.6 nM

Sequence: CGUCGGAGCAGAGGAUAUUACAUGAGGAUCACCCAUGUAUGAACCAAUAGCUGGAAACAGCAAUGUAAGAAGGCUGCUCCGACA
- apparent Kd [3]: 12.8 nM
- apparent Kd [4]: 198 nM

Sequence: CGUGACGACAUAGGAUAUUGAUACAUGAGGAUCACCCAUGUCAACCAUUUAUCUCAAAUUGUUGACAAGAAGGAUGUGGUCACG
- apparent Kd [1]: 263 nM
- apparent Kd [2]: 13.6 nM

Sequence: CGUGACGACAUAGGAUAUUGAUACAUGAGGAUCACCCAUGUCACCCAUUUAUCUCUAAGUGUUGACAAGAAGGAUGUGGUCACG
- apparent Kd [1]: 10.1 nM
- apparent Kd [2]: 9.33 nM

Sequence: CGUGCAAAUGUAGGAUAUGGUUAUCUAUGUCUAGUUACUAGACAUAGAUAACCAGAAGGACAUGAGGAUCACCCAUGUAGCACG
- apparent Kd [3]: 6.7 nM
- apparent Kd [4]: 21.6 nM

Sequence: CGUGCUUAUGUAGGAUAUGGUUAUCUAUGUCUAGUUACUAGACAUAGAUAACCAGAAGGACAUGAGGAUCACCCAUGUAGCACG
- apparent Kd [3]: 14.6 nM
- apparent Kd [4]: 25.8 nM

Sequence: CGUGUUCCACAGAAGGCAUGGGACACAUGAGGAUCACCCAUGUCACUGAUGAGGAUAUGUAAAAGGAGCGAGGUGCAAGAAUAG
- apparent Kd [1]: 158 nM
- apparent Kd [2]: 23.7 nM

Sequence: CGUUAAUAUCGAGGAUAUGUCUAGACACAUGAGGAUCACCCAUGUAUGUGUAUAGAAGGCGAUAUUAACAGCAUGUUACAUGCU
- apparent Kd [1]: 41 nM
- apparent Kd [2]: 16.7 nM

Sequence: CGUUCUAGAGGAUAUACAGCUUAUGUACGGCGAUCUGGACAACAUGAGGAUCACCCAUGUAGAAGGCUAAGCAC
- apparent Kd [3]: 36.4 nM
- apparent Kd [4]: 69 nM

Sequence: CUAAUGUGAGGAUAUGGUGUUGAUCGCAGGAAGGAGAUGCUCCAGAAGGCACAUGAGGAUCACCCAUGUAGUGA
- apparent Kd [3]: 70.5 nM
- apparent Kd [4]: 36.7 nM

Sequence: CUACCUUAUGAGAAGGCGGUCAUGAAACAUGAUCGAGGAUAUCAUGUAAACAUGAGGAUCACCCAUGUAUGGGUAUUAUGGUAA
- apparent Kd [1]: 226 nM
- apparent Kd [2]: 28.8 nM

Sequence: CUAGCGUAUGUAGGAUAUCGGACUGUUUCAGUCUGAGAAGGACAUGAGGAUCACCCAUGUAUAGCUACGUGAGUAGCUCGCUAG
- apparent Kd [3]: 20.4 nM
- apparent Kd [4]: 32.4 nM

Sequence: CUAGUACAUGAGGAUCACCCAUGUCAGGAUAUUGGAUAUGACAUGGAAAACAUGUUAACAAGAAGGGACUAUAG
- apparent Kd [3]: 245 nM
- apparent Kd [4]: 209 nM

Sequence: CUAGUAUAUCAGGAUAUGAUUUUGUGUAGUUGGUCAGAAGGGAUGACAUGAGGAUCACCCAUGUUAAGGAGUGA
- apparent Kd [3]: 122 nM
- apparent Kd [4]: 146 nM

Sequence: CUAUAUAAUGCCUCAUGUACAUGAGGAUCACCCAUGUUAACUUAGGAUAUAUUUAUAUUGAUAGAGUAGAAGGAAGUACUAUUU
- apparent Kd [3]: 14.2 nM
- apparent Kd [4]: 12.9 nM

Sequence: CUAUCUUAUGAGAAGGCGAUCAUGAAACAUGAUCGAGGAUAUCAUGUAAACAUGAGGAUCACCCAUGUAUGGGUAUUAUGGUAG
- apparent Kd [1]: 175 nM
- apparent Kd [2]: 57.1 nM

Sequence: CUAUGAAGAAUAGGAUAUUCGAUCAUGAGGAUAGAAGAAGGGUUACAUGAGGAUCACCCAUGUAUGCACAUGAGGAUCCCUUAG
- apparent Kd [3]: 167 nM
- apparent Kd [4]: 195 nM

Sequence: CUAUUUUUACAGAAGGUUUAAUACUAUGUAUGAGAAGGAUAUGUAACAUGAGGAUCACCCAUGUUUUAUUUAUAUGAGGUUCGU
- apparent Kd [3]: 13.4 nM
- apparent Kd [4]: 11.4 nM

Sequence: CUCAGCAAGGAAGGAUAUGGGUUUUCGCACAUGAGGAUCACCCAUGUCGCAGUCCCUACGGGAUCCCAGAAGGUCUAUGCGUGG
- apparent Kd [1]: 260 nM
- apparent Kd [2]: 16.3 nM

Sequence: CUCAGCUCGUCAGGAUAUACGUCACUGCUUCGGCAGUGUGGUAAGAUCACAUGAGGAUCACCCAUGUAGAAGGGACGAGCUGAG
- apparent Kd [3]: 11.5 nM
- apparent Kd [4]: 245 nM

Sequence: CUCAUGUGAGGAUAUCAGUAGUAAAAAAAUAAAAUUACUACUGAGAAGGCACAUGAGGAUCACCCAUGUGUCUU
- apparent Kd [3]: 16.3 nM
- apparent Kd [4]: 31.7 nM

Sequence: CUCAUGUGAGGAUAUGUGAUCAACCUUCUAUAUAGAUGAUUACAGAAGGCACAUGAGGAUCACCCAUGUAGAUC
- apparent Kd [3]: 23.4 nM
- apparent Kd [4]: 18.3 nM

Sequence: CUCAUGUGAGGAUAUGUGAUCAACCUUCUGUAUAGAUGAUUACAGAAGGCACAUGAGGAUCACCCAUGUAGAUC
- apparent Kd [3]: 106 nM
- apparent Kd [4]: 125 nM

Sequence: CUCAUGUUAGGAUAUGCGCUCAACGUAGUGGUCGAGCUCUAGCAGAAGGAACAUGAGGAUCACCCAUGUUUGCA
- apparent Kd [3]: 58.1 nM
- apparent Kd [4]: 26.8 nM
